# Screening results deposited in PubChem BioAssay by several laboratories.
# Hits are enriched below; roughly 4.1% of the tested compounds scored in any of these assays.
# KCNK9 inh = KCNK9 potassium channel inhibitors, primary screen, HEK293 cells, thallium flux | FluxOR thallium flux fluorescence; active compounds read low | B-score at 10 µM | 1.2% of 310,000 active | AID 488922, 2010;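 active means ratio B-score over 3 SD below the library mean, with starting fluorescence within 5 SD of its mean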;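 further: negative B-score means less thallium flux so channel inhibition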
# KCNK3 block = human KCNK3 channel inhibitors, primary screen, CHO cells, FluxOR thallium flux, B-score | FluxOR fluorescence; active compounds read low | Potassium channel subfamily K member 3 (Homo sapiens), O14649 | B-score at 10 µM | 0.84% of 340,000 active;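 active means B-score under library mean minus 4 SD, starting fluorescence ratio at most library mean plus 5 SD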;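 further: more negative B-score means stronger inhibition of thallium flux through KCNK3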
# KCNQ1 inh = inhibitors of human KCNQ1 channel, primary screen, cell-based, thallium flux, high-throughput; Potassium voltage-gated channel subfamily KQT member 1 (Homo sapiens), P51787; 1.3% of 310,000 active; CHO-K1 KCNQ1, FluxOR thallium flux fluorescence; active compounds read high; B-score at 10 µM;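 active means compounds whose thallium flux B-score, printed positive for inhibition, exceeds three library SD while starting fluorescence stays within three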;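 further: channel opened by potassium depolarization with thallium stimulus after 20 min compound exposure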
# Target sequence (P51787 whole entry, looked up): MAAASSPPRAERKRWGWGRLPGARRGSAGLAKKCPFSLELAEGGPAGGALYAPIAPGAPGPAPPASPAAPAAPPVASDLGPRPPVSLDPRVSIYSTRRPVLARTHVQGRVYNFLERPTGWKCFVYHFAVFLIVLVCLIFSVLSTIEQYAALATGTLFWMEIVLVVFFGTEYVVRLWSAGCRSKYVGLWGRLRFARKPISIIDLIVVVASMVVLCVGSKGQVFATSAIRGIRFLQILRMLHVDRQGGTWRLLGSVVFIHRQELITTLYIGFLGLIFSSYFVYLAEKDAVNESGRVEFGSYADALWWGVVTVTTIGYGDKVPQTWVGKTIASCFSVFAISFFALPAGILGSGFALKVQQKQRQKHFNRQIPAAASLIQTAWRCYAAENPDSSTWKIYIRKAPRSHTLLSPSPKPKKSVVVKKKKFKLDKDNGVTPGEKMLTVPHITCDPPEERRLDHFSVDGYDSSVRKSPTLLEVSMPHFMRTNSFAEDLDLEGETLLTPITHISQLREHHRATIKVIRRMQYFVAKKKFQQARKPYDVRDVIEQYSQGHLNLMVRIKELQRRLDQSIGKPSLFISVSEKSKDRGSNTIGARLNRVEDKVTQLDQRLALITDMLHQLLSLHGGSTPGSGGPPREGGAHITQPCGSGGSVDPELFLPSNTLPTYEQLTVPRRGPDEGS
# KCNQ1 pot = potentiators or activators of KCNQ1 channel, primary screen, cell-based, thallium flux, high-throughput; 0.35% of 310,000 active; B-score at 10 µM; AID 2648, 2010; Potassium voltage-gated channel subfamily KQT member 1 (Homo sapiens), P51787; CHO-K1 KCNQ1, thallium flux FluxOR fluorescence; active compounds read high;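 active means fluorescence ratio B-score, a plate-corrected score, at least three library SD, with initial intensity B-score within 5 SD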
#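 Assay system: CHO-K1 cells stably expressing KCNQ1. Medium: assay buffer for compound exposure, DMSO matched across wells. Timing: 37 °C overnight plating, 90-min dark dye load, 20-min compound pretreatment. Signal: kinetic FluxOR fluorescence, 10 s baseline plus 110 s post-stimulus.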
# hERG protect = hERG rescue from dofetilide block, primary screen, cell-based, CHO-hERG, FluxOR thallium flux, dofetilide IC70; Voltage-gated inwardly rectifying potassium channel KCNH2 (Homo sapiens), Q12809; dofetilide IC70 present; activation (rescue from dofetilide block), less the hit threshold, % at 10 µM; 0.51% of 310,000 active;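 active means activation above the mean of controls blocked by dofetilide plus 5 SD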;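 further: thallium influx through hERG after potassium depolarization seen as dye fluorescence rise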
# Cl transport mod = KCC2 cotransporter modulators, thallium flux, primary screen, cell-based, HEK293 KCC2, FluoZin-2 fluorescence, MLSMR; Solute carrier family 12 member 5 (Homo sapiens), Q9H2X9; KCC2 cells, thallium flux FluoZin-2 fluorescence; B-score of Tl+ flux slope (higher = more flux/activation; lower = inhibition) at 10 µM; 2.2% of 190,000 active;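 active means thallium flux slope and its plate-corrected score both differing from the plate sample mean at a set confidence after two filtering rounds, in either direction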;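 further: slope of fluorescence scaled to starting intensity during 10 to 20 s after thallium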
# KCNK3 confirm = retest of human KCNK3 channel inhibitors, confirmation, CHO cells, FluxOR thallium flux, triplicate; shares compounds with KCNK3 block; FluxOR fluorescence; 0% buffer, 100% carvedilol maximal block; ratio percent of control, % at 10 µM; 99% of 2,400 active; AID 651638, 2012;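 active means ratio percent of control, averaged over triplicates, above buffer control mean plus 5 SD, cut at about 64% in these data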;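 further: ratio is the fluorescence rise from min to max over baseline after thallium stimulus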
# KCNK3 uninduced = thallium flux inhibition in non-induced cells, primary screen, counter-screen for KCNK3 inhibitor project, cell-based, non-induced KCNK3 line, FluxOR thallium, triplicate; shares compounds with KCNK3 block; non-induced KCNK3 parental cells; active compounds read low; thallium flux ratio (lower = more inhibition) at 10 µM; 40% of 2,400 active; AID 651747, 2012;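 active means thallium flux ratio, averaged over three wells, more than 5 SD below the buffer control mean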;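 further: host cells are CHO cells without KCNK3 induction; ratio is peak minus trough fluorescence over baseline then normalized to buffer controls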
# An asterisk follows results filed as active; i = inactive; / = no result shown.
SMILES,KCNK9 inh,KCNK3 block,KCNQ1 inh,KCNQ1 pot,hERG protect,Cl transport mod,KCNK3 confirm,KCNK3 uninduced
CC(=O)N(C)N1c2ccccc2CCc2ccccc21,i,-8.8*,i,i,-12,-0.93,109*,i
Cc1onc(-c2ccc3c(c2)OCO3)c1-c1ccc2[nH]ccc2c1,i,-9.5*,i,i,-21,/,95*,i
COc1ccc(N2CCN(C(=O)Cc3cccs3)CC2)cc1,i,-9.5*,i,i,3,0.13,75*,i
Cc1c(Cl)cccc1NC(=O)CN1CCC(NC(=O)C2CCCCC2)CC1,i,i,i,i,-12,-1,/,/
O=C1OC(c2ccccc2)(c2ccccc2)c2ccccc21,/,-12*,/,/,/,/,107*,i
CCN1C(=O)C(CC(=O)Nc2ccc(OC)cc2)N(Cc2ccc(OC)c(OC)c2)C1=S (stereo not drawn),i,i,i,i,-14,0,/,/
CCc1nc(Nc2ccccc2OC)c2oc3ccccc3c2n1,i,-9.2*,i,i,-5,/,116*,0.14*
O=C(NC1CC1)c1ccc(NC(=O)C2CCCCC2)cc1,/,i,/,/,/,/,/,/
S=C1NCCc2ccc(Cl)cc2C1c1ccccc1Cl (stereo not drawn),-6.7*,-11*,i,i,-6,0.42,123*,i
Fc1ccc(-c2cnc(-c3cccs3)o2)cc1,i,-9.6*,i,i,-5,0.2,93*,0.15*
O=C(NCCSCc1ccccc1)c1ccccc1,i,i,i,i,-7,-1.3,/,/
COc1cc(Nc2nc3ccccc3nc2NS(=O)(=O)c2ccc([N+](=O)[O-])cc2)cc(OC)c1OC,i,-12*,10*,i,-13,/,129*,0.12*
O=C1NC(=S)S/C1=C\c1cc2ccccc2nc1N1CCCCC1,i,i,i,i,-6,/,/,/
COC(=O)c1c(NC(=O)c2nc3ccccc3s2)sc2c1CCN(C(C)=O)C2,/,i,/,/,/,1,/,/
CN(C)S(=O)(=O)c1ccc(C(=O)NCc2ccco2)cc1,i,-9.2*,i,i,-4,1,72*,i
COc1ccc(Br)cc1CNC(=O)CN1C(=O)C(c2ccccc2)Oc2cccnc21 (stereo not drawn),i,-10*,i,i,-10,/,95*,i
CC1CCCCN1S(=O)(=O)c1ccc(C(=O)Nc2nnc(-c3ccncc3)o2)cc1 (stereo not drawn),i,i,i,i,-3,-0.47,/,/
COc1ccc(Cl)cc1C(=O)Nc1ccccc1N1CCN(C)CC1,i,i,i,i,-23,0.2,/,/
C#CCOc1ccc(C2C(C#N)=C(N)Oc3cc(O)ccc32)cc1 (stereo not drawn),i,-9.5*,i,i,-3,/,95*,i
CC1CN(C(=O)Cn2cc(SCC(=O)N3CCOCC3)c3ccccc32)CC(C)O1 (stereo not drawn),i,i,i,i,-10,/,/,/
CCCc1ccc2oc(C(=O)N(Cc3nccn3C)C(C)C)c(C)c2c1,i,-11*,i,i,-7,/,113*,i
O=C(COC(=O)c1ccc(O)cc1)Nc1ccc2c(c1)OCO2,/,i,/,/,/,/,/,/
CCOc1ccc(NC(=O)COC(=O)CCC(=O)c2cccs2)cc1,/,i,/,/,/,/,/,/
COc1cc(OC)cc(C(=O)N[C@H](C(=O)Nc2nc(-c3ccc(F)c(F)c3)cs2)C(C)C)c1,i,-11*,i,i,-6,0.14,100*,i
CCN(Cc1ccccc1)C(=O)c1cc2c(=O)oc3ccc(C)cc3c2s1,i,-8.9*,6*,i,-20,-2,111*,0.12*
SMILES,KCNK9 inh,KCNK3 block,KCNQ1 inh,KCNQ1 pot,hERG protect,Cl transport mod,KCNK3 confirm,KCNK3 uninduced
CC(C)(C)n1cnc2cc(NC(=O)c3ccc(Cl)cc3)ccc21,i,i,i,i,-4,/,/,/
COc1ccc(-c2csc(N(CC3CCCO3)C(=O)c3ccccc3)n2)cc1 (stereo not drawn),i,-8.9*,i,i,-10,0.72,89*,i
Cc1c(C(=O)N2CCN(c3ccc(C(F)(F)F)cn3)CC2)oc2ccccc12,i,-12*,i,i,-7,0.75,135*,0.15*
O=C(COc1coc(CN2CCN(c3ccccc3F)CC2)cc1=O)NC1CCCC1,i,i,i,i,-12,/,/,/
CCN(CCn1cccn1)C(=O)C1CCC(=O)N(CC2CCCCC2)C1 (stereo not drawn),i,i,i,i,-7,/,/,/
CN(C)CCCN(C(=O)CCc1ccccc1)c1nc2c(F)cccc2s1,i,i,i,i,-13,-0.4,/,/
COC(=O)NNC(=O)C12CC3CC(CC(C3)C1)C2,i,i,i,i,-6,2,/,/
CCOC(=O)c1c(NC(=O)C(C)Sc2cccc[n+]2[O-])sc2c1CCN(Cc1ccccc1)C2 (stereo not drawn),/,i,/,/,/,-1.1,/,/
CCOC(=O)c1sc2nc(C)nc(NCc3ccc(F)cc3)c2c1C,i,-10*,i,i,-8,/,116*,0.15*
Fc1cccc(-c2cc3nc4c(c(N5CCOCC5)n3n2)CCCC4)c1,i,-11*,i,i,-9,-3.1,113*,i
COc1cc(CN(C)CC2CCCN(CCc3ccc(F)cc3)C2)c(Cl)cc1O (stereo not drawn),i,-9.6*,i,i,-9,/,80*,i
CCOc1ccc(N2C(=O)CC(Sc3nc4ccc(OCC)cc4s3)C2=O)cc1 (stereo not drawn),i,i,i,i,-9,0.79,/,/
